Measurements of several laboratories.
Each line is one published result; the experiments were not run side by side.
Target: Serine/threonine-protein kinase 16 (STK16, Homo sapiens, UniProt O75716)

SMILES	observed	method	concentration	remaining binding [%]
Cc1cnc(Nc2ccc(C(=O)N3CCC(N4CCCC4)CC3)cc2)nc1-c1cc2ccccc2s1	binding	competition with immobilised ligand	1 µM	3.4
CN(C)CC#Cc1ccc(OCCCc2sc(N3CCc4cccc(C(=O)Nc5nc6ccccc6s5)c4C3)nc2C(=O)O)c(F)c1	cell-free assay	competition with immobilised ligand	1 µM	92
COc1ncc2cc3ccccc3nc2c1C#N	cell-free assay	competition with immobilised ligand	5 µM	90
O=C(NCCCN1CCOCC1)c1ccc(Nc2nccc(-c3cc4ccccc4s3)n2)cc1	binding	competition with immobilised ligand	1 µM	32
CCC(=O)N[C@@H]1CC[C@H](C(=O)N(C)c2ccc(-c3nc4ccccc4o3)cc2)C1	cell-free assay	competition with immobilised ligand	1 µM	100
CC1CCCN1c1nccc(-c2cnn3ncccc23)n1 (stereo not drawn)	binding	–	1 µM	86
CO[C@@H](C)c1c(Nc2ccc([C@H](N(C)C(=O)C3CCS(=O)(=O)CC3)C(F)(F)F)cc2)cnc2cc(Cl)nn12	cell-free assay	competition with immobilised ligand	1 µM	75
C=CC(=O)N1CCC(C(=O)NCC(=O)N2CCN(c3nc(-c4cnc(N)nc4C(F)F)nc(N4CCOCC4)n3)CC2)CC1	binding	competition with immobilised ligand	1 µM	92
CNC(=O)Nc1ccc2c(c1)CC[C@@]21OC(=O)N(CC(=O)N(Cc2ccc(F)cc2)[C@@H](C)C(F)(F)F)C1=O	cell-free assay	competition with immobilised ligand	1 µM	84
FC(F)(F)Oc1cccc(-c2cnc3ccc(-c4ccncc4)nn23)c1	binding	competition with immobilised ligand	5 µM	40
O=C(Nc1c[nH]nc1C(=O)NC1CCNCC1)c1cc(F)cc(F)c1	binding	competition with immobilised ligand	1 µM	100
CN(C)C(=O)Cn1cc(-c2nc([C@@](C)(c3ccc(-c4cnc(N)nc4)cc3)C3CC3)no2)cn1	cell-free assay	competition with immobilised ligand	1 µM	100
Nc1ncc2c(n1)-c1c([nH]c3ccc(C#CC4CC4)cc13)CCCC2	binding	competition with immobilised ligand	1 µM	100
N[C@@H]1CCN(c2nccc(-c3cnn4ncccc34)n2)C1	binding	–	1 µM	100
c1cncc(-c2cccc(Nc3nccc(NC4CCCCC4)n3)c2)c1	binding	competition with immobilised ligand	10 µM	42
COc1ccnn2ncc(-c3ccnc(N(C)C)n3)c12	binding	–	1 µM	85
O=C(N1CCS(=O)(=O)CC1)N1C[C@H](c2ccc(OC(F)(F)F)cc2)C[C@H](c2nc(C3CC3)no2)C1	cell-free assay	competition with immobilised ligand	1 µM	100
CN(C)c1nccc(-c2cnc3ncccn23)n1	binding	–	1 µM	92
CNC(=O)[C@@H]1CC[C@@H](n2c(-c3ccc4cnccc4c3)nc3ccc(C(=O)NCc4cccc(C(N)=O)c4)cc32)C1	binding	competition with immobilised ligand	1 µM	100
O=C(NCCCN1CCOCC1)c1ccc(Nc2ncc(Cl)c(-c3ccc(Cl)s3)n2)cc1	binding	competition with immobilised ligand	1 µM	1.1
Cc1cnn2ncc(-c3ccnc(N(C)C)n3)c2c1	binding	–	1 µM	91
